Measurements collected from several papers.
Protocols differ between the studies behind these lines.
Target: Mitogen-activated protein kinase kinase kinase 14 (MAP3K14, Homo sapiens, UniProt Q99558)

The remaining binding of `O=C(c1ccc(Nc2nccc(-c3cc4ccccc4s3)n2)cc1)N1CCC(N2CCCC2)CC1` is reported as 59% (binding; competition with immobilised ligand; 1 µM).
With `Cc1cnn2ncc(-c3ccnc(N(C)C)n3)c2c1` the remaining binding was 80% (binding; 1 µM).
`FC(F)(F)Oc1cccc(-c2cnc3ccc(-c4ccncc4)nn23)c1` gave a remaining binding of 37% (cell-free assay; competition with immobilised ligand; 5 µM).
For `COc1ccnn2ncc(-c3ccnc(N(C)C)n3)c12`, the remaining binding was 78% (binding; 1 µM).
`CCCCN(CCCC)C(=O)CN1C[C@@H](c2cc(OC)c3c(c2)OCO3)[C@H](C(=O)O)[C@H]1CC(C)(C)CCC` has a remaining binding of 100% (cell-free assay; competition with immobilised ligand; 1 µM).
`c1cncc(-c2cccc(Nc3nccc(NC4CCCCC4)n3)c2)c1` has a remaining binding of 96% (binding; competition with immobilised ligand; 10 µM).
With `F[C@@H]1CCN(c2nccc(-c3cnn4ncccc34)n2)C1` the remaining binding was 100% (binding; 1 µM).
`Cc1noc([C@H]2C[C@@H](c3ccc(C(F)(F)F)cc3)CN(C(=O)N3CCS(=O)(=O)C3)C2)n1` gave a remaining binding of 91% (cell-free assay; competition with immobilised ligand; 1 µM).
`CN(C)c1nccc(-c2cnn3ncccc23)n1` gave a remaining binding of 74% (binding; competition with immobilised ligand; 1 µM).
With `Nc1cnc(N2CCc3cc(S(=O)(=O)Nc4c(F)cc(Cl)cc4F)cc(N4CCCC4=O)c32)nc1` the remaining binding was 75% (cell-free assay; competition with immobilised ligand; 1 µM).
The remaining binding of `COc1ncc2cc3ccccc3nc2c1C#N` is reported as 76% (cell-free assay; competition with immobilised ligand; 5 µM).
`C=CC(=O)N1CCC(C(=O)NCC(=O)N2CCN(c3nc(-c4cnc(N)nc4C(F)F)nc(N4CCOCC4)n3)CC2)CC1` gave a remaining binding of 89% (binding; competition with immobilised ligand; 1 µM).
`N[C@H]1CCN(c2nccc(-c3cnn4ncccc34)n2)C1` gave a remaining binding of 100% (binding; competition with immobilised ligand; 1 µM).
The remaining binding of `COc1cnc(Nc2cccc(S(N)(=O)=O)c2)nc1N1CCN(c2ccccc2)C(=O)C1` is reported as 89% (binding; competition with immobilised ligand; 1 µM).
The remaining binding of `CN1CCN(c2cnc3c(C4CCN(C(=O)c5ccc(OC(F)(F)F)cc5N)CC4)ncnc3c2)CC1` is reported as 100% (cell-free assay; competition with immobilised ligand; 1 µM).
`c1cnn2ncc(-c3ccnc(N4CCC45COC5)n3)c2c1` gave a remaining binding of 44% (binding; competition with immobilised ligand; 1 µM).
For `CC(=O)N1CCC(c2ccc(C(=O)NC(=N)N)cc2C(F)(F)F)CC1`, the remaining binding was 100% (cell-free assay; competition with immobilised ligand; 1 µM).
With `O=C(NCC1CCOCC1)c1n[nH]cc1NC(=O)c1c(F)cccc1F` the remaining binding was 79% (binding; competition with immobilised ligand; 1 µM).
For `c1ccc(N2CCN(Cc3nc4ccccc4[nH]3)CC2)nc1`, the remaining binding was 94% (binding; competition with immobilised ligand; 1 µM).
`O=C(c1ccc(Nc2ncc(Cl)c(-c3ccc(Cl)s3)n2)cc1)N1CCC(N2CCCC2)CC1` gave a remaining binding of 22% (binding; competition with immobilised ligand; 1 µM).
